In the M2OR odorant receptor database:
Residue numbers refer to the chain shown, from its start.

Experiments:
Settings in all cases: stereoisomer not certain
O10H2 = tested on: T1, O10H2
T1 sequence (whole entry): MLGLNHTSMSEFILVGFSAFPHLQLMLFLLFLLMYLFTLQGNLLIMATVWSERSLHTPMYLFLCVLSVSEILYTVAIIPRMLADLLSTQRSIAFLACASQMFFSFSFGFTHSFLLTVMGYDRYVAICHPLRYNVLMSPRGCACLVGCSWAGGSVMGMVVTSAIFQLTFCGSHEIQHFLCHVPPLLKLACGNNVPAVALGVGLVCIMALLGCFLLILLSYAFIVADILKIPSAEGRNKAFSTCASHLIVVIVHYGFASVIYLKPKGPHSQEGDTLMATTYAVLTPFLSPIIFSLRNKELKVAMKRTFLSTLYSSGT
Summary of the method: (§1)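 Each entry records the cell line, G-protein, co-transfected protein and tags used. Methods varied with the source, often transient luciferase assays in mammalian cell lines. A receptor–molecule pair is called responsive (active) if the original authors judged its signal statistically different from baseline and non-responsive (inactive) otherwise.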

O10H3 R54H = tested on: T2, O10H3 R54H
T2 sequence (whole entry): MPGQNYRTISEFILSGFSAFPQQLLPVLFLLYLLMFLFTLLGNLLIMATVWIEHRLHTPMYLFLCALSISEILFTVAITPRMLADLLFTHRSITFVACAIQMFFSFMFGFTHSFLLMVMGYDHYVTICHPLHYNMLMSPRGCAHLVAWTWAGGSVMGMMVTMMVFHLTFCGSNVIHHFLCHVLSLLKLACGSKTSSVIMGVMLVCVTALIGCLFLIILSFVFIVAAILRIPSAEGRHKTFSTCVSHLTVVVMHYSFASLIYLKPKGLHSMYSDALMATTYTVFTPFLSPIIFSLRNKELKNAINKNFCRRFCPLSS
Summary of the method: as §1

O10H4 I50V = tested on: T3, O10H4 I50V
T3 sequence (whole entry): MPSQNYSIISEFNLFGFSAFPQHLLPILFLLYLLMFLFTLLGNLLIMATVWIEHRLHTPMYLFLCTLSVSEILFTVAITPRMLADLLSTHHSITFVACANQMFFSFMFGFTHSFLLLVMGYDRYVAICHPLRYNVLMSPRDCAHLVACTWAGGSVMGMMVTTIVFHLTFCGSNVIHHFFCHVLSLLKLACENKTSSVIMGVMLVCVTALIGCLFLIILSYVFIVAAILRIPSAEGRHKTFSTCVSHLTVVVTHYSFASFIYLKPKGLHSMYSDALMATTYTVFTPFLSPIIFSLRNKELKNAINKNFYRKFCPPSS
Summary of the method: as §1

O10H5 S268Y = tested on: T4, O10H5 S268Y
T4 sequence (whole entry): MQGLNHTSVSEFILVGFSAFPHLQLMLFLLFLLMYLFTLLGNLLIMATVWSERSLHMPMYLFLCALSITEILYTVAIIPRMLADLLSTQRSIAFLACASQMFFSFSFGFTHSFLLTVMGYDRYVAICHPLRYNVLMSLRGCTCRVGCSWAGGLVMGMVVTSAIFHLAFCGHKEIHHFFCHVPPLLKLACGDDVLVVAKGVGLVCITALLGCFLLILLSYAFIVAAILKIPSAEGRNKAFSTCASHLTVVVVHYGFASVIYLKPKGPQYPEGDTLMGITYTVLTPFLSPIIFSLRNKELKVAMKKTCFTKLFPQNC
Summary of the method: as §1

O10J1 M62I I103M = tested on: T5, O10J1 M62I I103M
T5 sequence (whole entry): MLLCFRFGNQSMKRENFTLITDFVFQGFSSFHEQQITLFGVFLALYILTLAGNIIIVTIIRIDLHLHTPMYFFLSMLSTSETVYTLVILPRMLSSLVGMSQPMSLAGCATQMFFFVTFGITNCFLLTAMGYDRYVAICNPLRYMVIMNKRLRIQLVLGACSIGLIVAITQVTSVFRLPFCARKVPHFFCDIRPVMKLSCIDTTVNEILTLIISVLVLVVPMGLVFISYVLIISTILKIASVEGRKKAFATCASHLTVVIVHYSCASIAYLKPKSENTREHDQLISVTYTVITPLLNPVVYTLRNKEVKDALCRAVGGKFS
Summary of the method: as §1

O10J1 M62I = tested on: T6, O10J1 M62I
T6 sequence (whole entry): T5 sequence (whole entry) with M103I
Summary of the method: as §1

O10J3 Q235R E319G = tested on: T7, O10J3 Q235R E319G
T7 sequence (whole entry): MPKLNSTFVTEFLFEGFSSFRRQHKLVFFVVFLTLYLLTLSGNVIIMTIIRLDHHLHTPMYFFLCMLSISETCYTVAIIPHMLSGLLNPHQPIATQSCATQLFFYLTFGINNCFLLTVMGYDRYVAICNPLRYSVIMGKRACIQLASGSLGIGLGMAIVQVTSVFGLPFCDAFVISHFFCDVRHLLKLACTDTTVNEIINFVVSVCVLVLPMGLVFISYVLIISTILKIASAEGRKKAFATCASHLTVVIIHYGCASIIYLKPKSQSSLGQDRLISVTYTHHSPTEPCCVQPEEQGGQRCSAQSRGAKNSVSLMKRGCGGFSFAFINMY
Summary of the method: as §1

O10P1 R195K = tested on: T8, O10P1 R195K
T8 sequence (whole entry): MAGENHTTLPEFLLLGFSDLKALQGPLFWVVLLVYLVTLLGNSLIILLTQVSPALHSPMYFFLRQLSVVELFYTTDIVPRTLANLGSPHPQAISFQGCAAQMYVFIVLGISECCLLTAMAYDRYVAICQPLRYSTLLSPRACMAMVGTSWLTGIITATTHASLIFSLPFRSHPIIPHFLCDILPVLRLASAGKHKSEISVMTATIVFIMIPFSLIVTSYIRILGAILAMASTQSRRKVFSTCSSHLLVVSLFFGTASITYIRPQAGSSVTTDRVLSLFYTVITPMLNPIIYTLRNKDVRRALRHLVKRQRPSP
Summary of the method: as §1

O10Q1 E12D = tested on: T9, O10Q1 E12D
T9 sequence (whole entry): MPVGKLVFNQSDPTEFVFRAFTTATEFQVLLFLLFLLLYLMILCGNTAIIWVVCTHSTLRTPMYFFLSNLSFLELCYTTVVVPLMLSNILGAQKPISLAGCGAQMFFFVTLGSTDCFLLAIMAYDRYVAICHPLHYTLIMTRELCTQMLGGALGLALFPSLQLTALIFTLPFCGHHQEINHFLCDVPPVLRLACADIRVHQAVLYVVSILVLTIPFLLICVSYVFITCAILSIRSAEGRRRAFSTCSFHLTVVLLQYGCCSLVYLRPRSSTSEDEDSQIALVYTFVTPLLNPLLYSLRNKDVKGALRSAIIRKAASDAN
Summary of the method: as §1

O10Q1 Q10R E12D = tested on: T10, O10Q1 Q10R E12D
T10 sequence (whole entry): T9 sequence (whole entry) with Q10R
Summary of the method: as §1

Measured: odorant receptor agonist call

CC1=C(O)C(=O)C(C)O1 (stereo not given)
inactive: O10H2 | O10H3 R54H | O10H4 I50V | O10H5 S268Y | O10J1 M62I I103M | O10J1 M62I | O10J3 Q235R E319G | O10P1 R195K | O10Q1 E12D | O10Q1 Q10R E12D

CCC1OC(=O)C(O)=C1C (stereo not given)
inactive: O10H2 | O10H3 R54H | O10H4 I50V | O10H5 S268Y | O10J1 M62I I103M | O10J1 M62I | O10J3 Q235R E319G | O10P1 R195K | O10Q1 E12D | O10Q1 Q10R E12D

CC1=C(O)C(=O)OC1C (stereo not given)
inactive: O10H2 | O10H3 R54H | O10H4 I50V | O10H5 S268Y | O10J1 M62I I103M | O10J1 M62I | O10J3 Q235R E319G | O10P1 R195K | O10Q1 E12D | O10Q1 Q10R E12D

CC1=NC(C)C(C)S1 (stereo not given)
inactive: O10H2 | O10H3 R54H | O10H4 I50V | O10H5 S268Y | O10J1 M62I I103M | O10J1 M62I | O10J3 Q235R E319G | O10P1 R195K | O10Q1 E12D | O10Q1 Q10R E12D

CCC1OC(C)=C(O)C1=O (stereo not given)
inactive: O10H2 | O10H3 R54H | O10H4 I50V | O10H5 S268Y | O10J1 M62I I103M | O10J1 M62I | O10J3 Q235R E319G | O10P1 R195K | O10Q1 E12D | O10Q1 Q10R E12D

CCCCCCC=CCCC=O
inactive: O10H2 | O10H3 R54H | O10H4 I50V | O10H5 S268Y | O10J1 M62I I103M | O10J1 M62I | O10J3 Q235R E319G | O10P1 R195K | O10Q1 E12D | O10Q1 Q10R E12D

Cc1cnc(C)c(C)n1
inactive: O10H2 | O10H3 R54H | O10H4 I50V | O10H5 S268Y | O10J1 M62I I103M | O10J1 M62I | O10J3 Q235R E319G | O10P1 R195K | O10Q1 E12D | O10Q1 Q10R E12D

CCCC(S)CCOC(C)=O (stereo not given)
inactive: O10H2 | O10H3 R54H | O10H4 I50V | O10H5 S268Y | O10J1 M62I I103M | O10J1 M62I | O10J3 Q235R E319G | O10P1 R195K | O10Q1 E12D | O10Q1 Q10R E12D
